In ChEMBL document CHEMBL1821569, “Synthesis of novel 1,2,5-trisubstituted benzimidazoles as potential antitumor agents” (2011):

Experiments:
Format in all cases: functional
[1] = tested on: MDA-MB-231; experiment: Antitumor activity against human MDA-MB-231 cells after 48 hrs by SRB assay; conditions: MDA-MB-231, 48 h
How it was run: (§1)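 NCI 60-cell-line secondary screen. Cells were exposed continuously to drug for 48 h at five concentration levels (100, 10, 1.0, 0.1 and 0.01). Growth was estimated by sulforhodamine B protein staining. GI50 is the concentration giving a 50% reduction in net protein increase versus untreated control cells over the incubation. TGI (total growth inhibition) and LC50 (50% cell kill) were also derived.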

[2] = tested on: CCRF-CEM; experiment: Antitumor activity against human CCRF-CEM cells after 48 hrs by SRB assay; how it was run: as §1
[3] = tested on: A549; experiment: Antitumor activity against human A549 cells after 48 hrs by SRB assay; conditions: A549, 48 h; how it was run: as §1
[4] = tested on: NCI-H522; experiment: Antitumor activity against human NCI-H522 cells after 48 hrs by SRB assay; conditions: NCI-H522, 48 h; how it was run: as §1
[5] = tested on: NCI/ADR-RES; experiment: Antitumor activity against human NCI/ADR-RES cells after 48 hrs by SRB assay; how it was run: as §1
[6] = tested on: SR; experiment: Antitumor activity against human SR cells after 48 hrs by SRB assay
How it was run: (§2)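 NCI 60-cell-line secondary screen. Continuous 48 h exposure at five concentration levels. Cell growth estimated by sulforhodamine B protein staining. GI50 taken as the concentration giving 50% reduction in net protein increase relative to untreated control cells over the incubation. TGI (total growth inhibition) and LC50 (50% cell kill) were also derived.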

[7] = tested on: PC-3; experiment: Antitumor activity against human PC3 cells after 48 hrs by SRB assay; conditions: PC-3, 48 h; how it was run: as §1
[8] = tested on: IGROV-1; experiment: Antitumor activity against human IGROV1 cells after 48 hrs by SRB assay; conditions: IGROV-1, 48 h; how it was run: as §1
[9] = tested on: ACHN; experiment: Antitumor activity against human ACHN cells after 48 hrs by SRB assay; how it was run: as §1
[10] = tested on: Malme-3M; experiment: Antitumor activity against human MALME-3M cells after 48 hrs by SRB assay; how it was run: as §1
[11] = tested on: DU-145; experiment: Antitumor activity against human DU145 cells after 48 hrs by SRB assay; conditions: DU-145, 48 h; how it was run: as §1
[12] = tested on: HCT-116; experiment: Antitumor activity against human HCT116 cells after 48 hrs by SRB assay; conditions: HCT-116, 48 h; how it was run: as §1
[13] = tested on: MCF7; experiment: Antitumor activity against human MCF7 cells after 48 hrs by SRB assay; conditions: MCF7, 48 h; how it was run: as §1
[14] = tested on: A498; experiment: Antitumor activity against human A498 cells after 48 hrs by SRB assay; conditions: A498, 48 h; how it was run: as §1
[15] = tested on: M14; experiment: Antitumor activity against human M14 cells after 48 hrs by SRB assay; conditions: M14, 48 h; how it was run: as §1
[16] = tested on: SN12C; experiment: Antitumor activity against human SN12C cells after 48 hrs by SRB assay; how it was run: as §1
[17] = tested on: U-251; experiment: Antitumor activity against human U251 cells after 48 hrs by SRB assay; conditions: U-251, 48 h; how it was run: as §2
[18] = tested on: SK-MEL-2; experiment: Antitumor activity against human SK-MEL-2 cells after 48 hrs by SRB assay; conditions: SK-MEL-2, 48 h; how it was run: as §1
[19] = tested on: NCI-H226; experiment: Antitumor activity against human NCI-H226 cells after 48 hrs by SRB assay; conditions: NCI-H226, 48 h; how it was run: as §1
[20] = tested on: OVCAR-5; experiment: Antitumor activity against human OVCAR5 cells after 48 hrs by SRB assay; conditions: OVCAR-5, 48 h; how it was run: as §1
[21] = tested on: UO-31; experiment: Antitumor activity against human UO31 cells after 48 hrs by SRB assay; conditions: UO-31, 48 h; how it was run: as §2
[22] = tested on: UACC-257; experiment: Antitumor activity against human UACC257 cells after 48 hrs by SRB assay; conditions: UACC-257, 48 h; how it was run: as §2
[23] = tested on: HT-29; experiment: Antitumor activity against human HT-29 cells after 48 hrs by SRB assay; conditions: HT-29, 48 h; how it was run: as §1
[24] = tested on: T47D; experiment: Antitumor activity against human T47D cells after 48 hrs by SRB assay; how it was run: as §2
[25] = tested on: MDA-MB-435; experiment: Antitumor activity against human MDA-MB-435 cells after 48 hrs by SRB assay; conditions: MDA-MB-435, 48 h; how it was run: as §1
[26] = Antitumor activity against human Hs 578T cells after 48 hrs by SRB assay; how it was run: as §1
[27] = tested on: OVCAR-3; experiment: Antitumor activity against human OVCAR3 cells after 48 hrs by SRB assay; conditions: OVCAR-3, 48 h; how it was run: as §1
[28] = tested on: SNB-75; experiment: Antitumor activity against human SNB75 cells after 48 hrs by SRB assay; conditions: SNB-75, 48 h; how it was run: as §1
[29] = tested on: OVCAR-8; experiment: Antitumor activity against human OVCAR8 cells after 48 hrs by SRB assay; conditions: OVCAR-8, 48 h; how it was run: as §1
[30] = tested on: SF-295; experiment: Antitumor activity against human SF295 cells after 48 hrs by SRB assay; conditions: SF-295, 48 h; how it was run: as §1
[31] = read-out: LC50 (the source's name)

COC(=O)c1ccc2c(c1)nc(-c1cc3ccccc3[nH]c1=O)n2-c1cc(C(C)(C)C)[nH]n1
1.34 µM: GI50 [23]
4.13 µM: GI50 [1]
76.9 µM: TGI [14]
6.27 µM: GI50 [27]
0.533 µM: GI50 [21]
34.1 µM: TGI [26]
0.965 µM: GI50 [8]
1.79 µM: GI50 [29]
5.29 µM: GI50 [5]
1.74 µM: GI50 [12]
0.619 µM: GI50 [26]
0.585 µM: GI50 [2]
5.61 µM: GI50 [16]
0.928 µM: GI50 [4]
10 µM: GI50 [6]
13.6 µM: GI50 [14]
0.652 µM: GI50 [17]
2.63 µM: GI50 [10]
2.25 µM: GI50 [18]
25.5 µM: TGI [30]
5.42 µM: GI50 [28]
7 µM: GI50 [19]
2.37 µM: GI50 [11]
> 100 µM: TGI [1] | CC50 [1, 31] | TGI [2] | CC50 [2, 31] | GI50 [3] | TGI [3] | CC50 [3, 31] | LC50 (50% cell kill) [4] | TGI [4] | TGI [5] | CC50 [5, 31] | TGI [6] | CC50 [6, 31] | TGI [7] | CC50 [7, 31] | TGI [8] | CC50 [8, 31] | GI50 [9] | TGI [9] | CC50 [9, 31] | TGI [10] | CC50 [10, 31] | TGI [11] | CC50 [11, 31] | LC50 [12] | TGI [12] | GI50 [13] | TGI [13] | CC50 [13, 31] | CC50 [14, 31] | TGI [15] | CC50 [15, 31] | TGI [16] | CC50 [16, 31] | TGI [17] | CC50 [17, 31] | TGI [18] | CC50 [18, 31] | LC50 (50% cell kill) [19] | TGI [19] | TGI [20] | CC50 [20, 31] | TGI [21] | CC50 [21, 31] | TGI [22] | CC50 [22, 31] | LC50 (50% cell kill) [23] | TGI [23] | GI50 [24] | TGI [24] | CC50 [24, 31] | TGI [25] | CC50 [25, 31] | CC50 [26, 31] | TGI [27] | CC50 [27, 31] | CC50 [28, 31] | TGI [29] | CC50 [29, 31] | CC50 [30, 31]
41.5 µM: TGI [28]
2.27 µM: GI50 [7]
1.23 µM: GI50 [30]
